Experimental data: ChEMBL document CHEMBL5143675, “Attenuating the Streptococcus pneumoniae Competence Regulon Using Urea-Bridged Cyclic Dominant-Negative Competence-Stimulating Peptide Analogs” (J Med Chem, 2022)
Where a SMILES comes first, the peptide text is derived from it. [ ]: non-standard residue; d: D form. Orn = NCCC[C@H](N)C(=O)O; Dab = NCC[C@H](N)C(=O)O; Dap = NC[C@H](N)C(=O)O

Assay: Antagonist activity against Streptococcus pneumoniae TIGR4-pcomX-lacZ strain expressing ComD2 receptor assessed as inhibition of ComD2 receptor activity by beta-galactosidase reporter gene assay
Summary of the method: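 TIGR4 pcomX::lacZ reporter grown on THY plates with 5% horse serum and 4 μg/mL chloramphenicol (8–9 h, 37 °C, 5% CO2). 2–3 colonies were grown overnight (15 h) in THY with chloramphenicol, diluted 1:10, and grown 3–4 h to OD600 0.20–0.25. Peptides were tested as competitive inhibitors against native CSP2. […] Three independent experiments.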

IC50, > 1000 nM:
CC[C@H](C)[C@H](NC(=O)[C@H](Cc1ccccc1)NC(=O)[C@H](CCCN)NC(=O)[C@H](CCCNC(=N)N)NC(=O)[C@H](Cc1ccccc1)NC(=O)[C@H](Cc1ccccc1)NC(=O)[C@H](CCN)NC(=O)[C@H](CO)NC(=O)[C@H](CC(C)C)NC(=O)[C@H](CCCNC(=N)N)NC(=O)[C@H](CCSC)NC(=O)[C@H](C)N)C(=O)N[C@@H](CC(C)C)C(=O)N[C@@H](CCC(N)=O)C(=O)N[C@@H](CCCNC(=N)N)C(=O)N[C@@H](CCCCN)C(=O)N[C@@H](CCCCN)C(=O)O (H-AMRLS[Dab]FFR[Orn]FILQRKK-OH)
CC[C@H](C)[C@H](NC(=O)[C@H](Cc1ccccc1)NC(=O)[C@H](CCCN)NC(=O)[C@H](CCCNC(=N)N)NC(=O)[C@H](Cc1ccccc1)NC(=O)[C@H](Cc1ccccc1)NC(=O)[C@H](CCCN)NC(=O)[C@H](CO)NC(=O)[C@H](CC(C)C)NC(=O)[C@H](CCCNC(=N)N)NC(=O)[C@H](CCSC)NC(=O)[C@H](C)N)C(=O)N[C@@H](CC(C)C)C(=O)N[C@@H](CCC(N)=O)C(=O)N[C@@H](CCCNC(=N)N)C(=O)N[C@@H](CCCCN)C(=O)N[C@@H](CCCCN)C(=O)O (H-AMRLS[Orn]FFR[Orn]FILQRKK-OH)
CC[C@H](C)[C@H](NC(=O)[C@H](Cc1ccccc1)NC(=O)[C@H](CN)NC(=O)[C@H](CCCNC(=N)N)NC(=O)[C@H](Cc1ccccc1)NC(=O)[C@H](Cc1ccccc1)NC(=O)[C@H](CCN)NC(=O)[C@H](CO)NC(=O)[C@H](CC(C)C)NC(=O)[C@H](CCCNC(=N)N)NC(=O)[C@H](CCSC)NC(=O)[C@H](C)N)C(=O)N[C@@H](CC(C)C)C(=O)N[C@@H](CCC(N)=O)C(=O)N[C@@H](CCCNC(=N)N)C(=O)N[C@@H](CCCCN)C(=O)N[C@@H](CCCCN)C(=O)O (H-AMRLS[Dab]FFR[Dap]FILQRKK-OH)
CC[C@H](C)[C@H](NC(=O)[C@H](Cc1ccccc1)NC(=O)[C@H](CN)NC(=O)[C@H](CCCNC(=N)N)NC(=O)[C@H](Cc1ccccc1)NC(=O)[C@H](Cc1ccccc1)NC(=O)[C@H](CCCN)NC(=O)[C@H](CO)NC(=O)[C@H](CC(C)C)NC(=O)[C@H](CCCNC(=N)N)NC(=O)[C@H](CCSC)NC(=O)[C@H](C)N)C(=O)N[C@@H](CC(C)C)C(=O)N[C@@H](CCC(N)=O)C(=O)N[C@@H](CCCNC(=N)N)C(=O)N[C@@H](CCCCN)C(=O)N[C@@H](CCCCN)C(=O)O (H-AMRLS[Orn]FFR[Dap]FILQRKK-OH)
CC[C@H](C)[C@H](NC(=O)[C@H](Cc1ccccc1)NC(=O)[C@H](CCN)NC(=O)[C@H](CCCNC(=N)N)NC(=O)[C@H](Cc1ccccc1)NC(=O)[C@H](Cc1ccccc1)NC(=O)[C@H](CCN)NC(=O)[C@H](CO)NC(=O)[C@H](CC(C)C)NC(=O)[C@H](CCCNC(=N)N)NC(=O)[C@H](CCSC)NC(=O)[C@H](C)N)C(=O)N[C@@H](CC(C)C)C(=O)N[C@@H](CCC(N)=O)C(=O)N[C@@H](CCCNC(=N)N)C(=O)N[C@@H](CCCCN)C(=O)N[C@@H](CCCCN)C(=O)O (H-AMRLS[Dab]FFR[Dab]FILQRKK-OH)
CC[C@H](C)[C@H](NC(=O)[C@H](Cc1ccccc1)NC(=O)[C@H](CCN)NC(=O)[C@H](CCCNC(=N)N)NC(=O)[C@H](Cc1ccccc1)NC(=O)[C@H](Cc1ccccc1)NC(=O)[C@H](CCCN)NC(=O)[C@H](CO)NC(=O)[C@H](CC(C)C)NC(=O)[C@H](CCCNC(=N)N)NC(=O)[C@H](CCSC)NC(=O)[C@H](C)N)C(=O)N[C@@H](CC(C)C)C(=O)N[C@@H](CCC(N)=O)C(=O)N[C@@H](CCCNC(=N)N)C(=O)N[C@@H](CCCCN)C(=O)N[C@@H](CCCCN)C(=O)O (H-AMRLS[Orn]FFR[Dab]FILQRKK-OH)
